Experiments:
[1] = target: T1, PI3-kinase p110-alpha/p85-alpha (Homo sapiens, UniProt P42336); experiment: Inhibition of PI3K p110alpha/p85alpha; assay type: protein-complex assay
In short: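 Biochemical kinase assay following the kit manufacturer's protocol with a modified kinase buffer (50 mM HEPES pH 7.5, 3 mM MgCl2, 100 mM NaCl, 1 mM EGTA, 0.04% CHAPS, 2 mM TCEP, 0.01 mg/ml BGG); 10 nM enzyme; ATP 50 µM; values are averages of two independent experiments, each in duplicate.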

[2] = target: T1, PI3-kinase p110-alpha/p85-alpha; experiment: Inhibition of PI3K p110alpha/p85alpha-mediated AKT1 phosphorylation at Ser473 in human U2OS cells; assay type: cell-based
In short: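 Endogenous phospho-Akt1 (Ser473) measured in U2OS osteosarcoma cells kept in 0.1% FBS and then serum-stimulated; read-out by cell-based ELISA with femto chemiluminescent substrate.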

CYP2C9 = CYP2C9 (Homo sapiens, UniProt P11712); experiment: Inhibition of CYP2C9 at 10 uM; assay type: ADME
CYP2C9, sequence (P11712 whole entry, canonical isoform): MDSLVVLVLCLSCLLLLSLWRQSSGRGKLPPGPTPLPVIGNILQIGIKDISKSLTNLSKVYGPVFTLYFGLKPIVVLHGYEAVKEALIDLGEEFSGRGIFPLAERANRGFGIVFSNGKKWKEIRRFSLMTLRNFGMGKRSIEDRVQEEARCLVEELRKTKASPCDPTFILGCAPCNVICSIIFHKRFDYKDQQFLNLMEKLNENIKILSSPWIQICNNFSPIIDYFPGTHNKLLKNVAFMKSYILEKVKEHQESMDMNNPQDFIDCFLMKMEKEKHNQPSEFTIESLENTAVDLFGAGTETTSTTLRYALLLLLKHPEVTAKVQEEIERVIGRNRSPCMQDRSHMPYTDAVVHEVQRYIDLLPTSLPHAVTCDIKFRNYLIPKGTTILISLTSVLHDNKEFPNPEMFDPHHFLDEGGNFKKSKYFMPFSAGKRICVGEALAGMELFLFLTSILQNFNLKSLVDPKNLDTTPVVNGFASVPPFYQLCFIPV
In short: (§1)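 CYP isoform panel (1A2, 2C9, 2C19, 2D6, 3A4); percent inhibition recorded at 10 µM test compound; run in duplicate by an outside contractor.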

CYP3A4 = CYP3A4 (Homo sapiens, UniProt P08684); experiment: Inhibition of CYP3A4 at 10 uM; assay type: ADME; in short: as §1
CYP3A4, sequence (P08684 whole entry): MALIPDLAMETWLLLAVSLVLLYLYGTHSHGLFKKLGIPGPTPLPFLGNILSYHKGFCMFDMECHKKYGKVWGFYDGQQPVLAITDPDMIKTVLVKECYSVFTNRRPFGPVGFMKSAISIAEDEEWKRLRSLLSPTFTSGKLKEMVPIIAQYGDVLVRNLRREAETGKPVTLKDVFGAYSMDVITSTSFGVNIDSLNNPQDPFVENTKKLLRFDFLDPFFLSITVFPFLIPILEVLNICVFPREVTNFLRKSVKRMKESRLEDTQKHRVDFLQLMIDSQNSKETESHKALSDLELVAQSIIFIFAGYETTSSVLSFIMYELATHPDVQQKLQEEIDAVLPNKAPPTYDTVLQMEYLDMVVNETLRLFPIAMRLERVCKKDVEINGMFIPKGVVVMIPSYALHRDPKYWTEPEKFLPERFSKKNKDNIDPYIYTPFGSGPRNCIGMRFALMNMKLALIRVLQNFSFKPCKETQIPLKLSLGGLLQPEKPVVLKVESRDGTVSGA

CYP2D6 = CYP2D6 (Homo sapiens, UniProt P10635); experiment: Inhibition of CYP2D6 at 10 uM; assay type: ADME; in short: as §1
CYP2D6, sequence (P10635 whole entry): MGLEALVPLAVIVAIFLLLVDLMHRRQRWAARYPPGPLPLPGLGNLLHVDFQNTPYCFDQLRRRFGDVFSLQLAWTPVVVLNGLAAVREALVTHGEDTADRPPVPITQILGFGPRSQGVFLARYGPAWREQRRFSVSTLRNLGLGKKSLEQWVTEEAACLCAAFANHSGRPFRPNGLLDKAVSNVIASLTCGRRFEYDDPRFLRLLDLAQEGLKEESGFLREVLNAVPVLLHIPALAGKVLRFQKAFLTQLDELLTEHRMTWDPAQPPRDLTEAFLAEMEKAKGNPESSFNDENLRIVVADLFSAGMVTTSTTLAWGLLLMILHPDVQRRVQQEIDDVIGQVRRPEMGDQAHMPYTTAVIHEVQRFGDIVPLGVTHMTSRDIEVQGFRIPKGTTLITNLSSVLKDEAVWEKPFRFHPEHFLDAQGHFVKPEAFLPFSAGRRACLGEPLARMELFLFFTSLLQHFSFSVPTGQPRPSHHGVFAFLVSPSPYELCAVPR

CYP2C19 = CYP2C19 (Homo sapiens, UniProt P33261); experiment: Inhibition of CYP2C19 at 10 uM; assay type: ADME; in short: as §1
CYP2C19, sequence (P33261 whole entry): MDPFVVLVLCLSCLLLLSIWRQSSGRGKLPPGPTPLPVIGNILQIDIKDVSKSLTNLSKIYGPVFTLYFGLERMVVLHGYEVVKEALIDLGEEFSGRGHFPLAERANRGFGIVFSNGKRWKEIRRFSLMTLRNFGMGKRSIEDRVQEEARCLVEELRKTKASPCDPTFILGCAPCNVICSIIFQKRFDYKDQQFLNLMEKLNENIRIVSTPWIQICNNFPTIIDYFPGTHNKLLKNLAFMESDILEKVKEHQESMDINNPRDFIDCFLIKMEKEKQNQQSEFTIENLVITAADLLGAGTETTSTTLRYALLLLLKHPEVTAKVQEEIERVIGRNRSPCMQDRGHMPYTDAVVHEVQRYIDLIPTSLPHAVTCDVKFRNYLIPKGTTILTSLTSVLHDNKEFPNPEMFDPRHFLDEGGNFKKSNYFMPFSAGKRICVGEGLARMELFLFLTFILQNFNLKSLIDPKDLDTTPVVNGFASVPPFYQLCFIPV

[3] = Metabolic stability in mouse liver microsomes assessed as compound remaining at 1 uM after 30 mins
CYP1A2 = target: T2, CYP1A2 (Homo sapiens, UniProt P05177); experiment: Inhibition of CYP1A2 at 10 uM; assay type: ADME; in short: as §1
T2 sequence (P05177 whole entry): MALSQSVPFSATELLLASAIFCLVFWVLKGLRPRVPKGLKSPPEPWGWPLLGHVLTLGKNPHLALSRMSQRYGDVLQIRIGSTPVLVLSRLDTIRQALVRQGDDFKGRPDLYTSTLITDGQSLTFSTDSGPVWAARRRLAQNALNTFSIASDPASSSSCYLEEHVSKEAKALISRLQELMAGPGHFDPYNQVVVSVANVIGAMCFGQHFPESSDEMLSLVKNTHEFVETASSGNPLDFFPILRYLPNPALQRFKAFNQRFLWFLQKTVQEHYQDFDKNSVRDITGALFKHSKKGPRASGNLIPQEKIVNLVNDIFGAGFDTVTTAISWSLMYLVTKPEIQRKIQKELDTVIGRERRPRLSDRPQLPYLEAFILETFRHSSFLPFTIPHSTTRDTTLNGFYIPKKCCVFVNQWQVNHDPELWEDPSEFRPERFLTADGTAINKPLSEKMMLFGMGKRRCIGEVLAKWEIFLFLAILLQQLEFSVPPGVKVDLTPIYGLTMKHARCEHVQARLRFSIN

[4] = Metabolic stability in human liver microsomes assessed as compound remaining at 1 uM after 30 mins

T1 sequence (P27986 whole entry): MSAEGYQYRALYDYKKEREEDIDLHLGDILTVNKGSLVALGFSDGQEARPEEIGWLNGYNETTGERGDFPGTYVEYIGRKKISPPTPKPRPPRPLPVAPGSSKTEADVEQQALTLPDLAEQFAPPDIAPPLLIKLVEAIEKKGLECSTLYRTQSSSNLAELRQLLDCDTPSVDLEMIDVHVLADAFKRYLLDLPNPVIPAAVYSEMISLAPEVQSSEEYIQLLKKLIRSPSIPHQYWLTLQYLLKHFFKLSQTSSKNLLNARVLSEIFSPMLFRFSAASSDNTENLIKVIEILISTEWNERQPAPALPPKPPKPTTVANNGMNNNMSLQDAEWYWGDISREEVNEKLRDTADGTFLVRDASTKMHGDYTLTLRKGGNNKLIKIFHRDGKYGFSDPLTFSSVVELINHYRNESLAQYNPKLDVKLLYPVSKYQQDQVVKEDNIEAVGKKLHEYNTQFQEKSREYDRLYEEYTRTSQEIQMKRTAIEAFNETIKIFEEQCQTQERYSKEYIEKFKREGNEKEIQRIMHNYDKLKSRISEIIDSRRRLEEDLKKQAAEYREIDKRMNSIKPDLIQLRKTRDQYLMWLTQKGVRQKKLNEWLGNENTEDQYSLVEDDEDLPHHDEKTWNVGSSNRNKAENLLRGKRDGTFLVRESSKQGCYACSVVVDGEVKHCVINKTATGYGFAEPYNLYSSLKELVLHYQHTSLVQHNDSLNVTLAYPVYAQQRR
T1 sequence (P42336 whole entry): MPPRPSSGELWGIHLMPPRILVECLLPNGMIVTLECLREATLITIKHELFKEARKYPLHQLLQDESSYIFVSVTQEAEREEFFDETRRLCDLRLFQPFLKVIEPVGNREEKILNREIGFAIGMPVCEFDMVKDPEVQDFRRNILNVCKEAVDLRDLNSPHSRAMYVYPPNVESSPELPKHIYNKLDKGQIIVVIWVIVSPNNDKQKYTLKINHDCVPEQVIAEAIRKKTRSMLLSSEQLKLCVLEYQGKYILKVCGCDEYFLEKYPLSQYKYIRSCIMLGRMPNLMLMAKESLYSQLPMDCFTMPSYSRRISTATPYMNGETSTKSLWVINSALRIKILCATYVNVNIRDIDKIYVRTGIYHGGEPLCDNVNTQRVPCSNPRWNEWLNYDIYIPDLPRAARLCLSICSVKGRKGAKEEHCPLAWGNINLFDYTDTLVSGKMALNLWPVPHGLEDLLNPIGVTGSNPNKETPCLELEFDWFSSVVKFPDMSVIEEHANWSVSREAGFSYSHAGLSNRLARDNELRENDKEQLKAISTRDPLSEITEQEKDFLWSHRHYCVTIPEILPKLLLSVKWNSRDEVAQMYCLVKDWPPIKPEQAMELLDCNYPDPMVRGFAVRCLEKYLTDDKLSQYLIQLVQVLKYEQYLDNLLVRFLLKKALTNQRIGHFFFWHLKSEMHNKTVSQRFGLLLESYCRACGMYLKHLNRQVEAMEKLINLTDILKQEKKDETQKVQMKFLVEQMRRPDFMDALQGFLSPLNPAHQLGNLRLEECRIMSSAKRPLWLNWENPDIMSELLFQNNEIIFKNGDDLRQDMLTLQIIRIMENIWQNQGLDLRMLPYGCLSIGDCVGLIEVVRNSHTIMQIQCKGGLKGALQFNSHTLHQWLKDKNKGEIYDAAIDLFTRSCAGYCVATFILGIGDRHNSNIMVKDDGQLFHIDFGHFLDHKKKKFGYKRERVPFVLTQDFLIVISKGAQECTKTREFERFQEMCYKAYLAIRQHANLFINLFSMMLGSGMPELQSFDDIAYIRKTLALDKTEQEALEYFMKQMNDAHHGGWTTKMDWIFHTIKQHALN

| Compound | IC50 [1] [nM] | EC50 [2] [nM] | also measured |
| --- | --- | --- | --- |
| NC(=O)c1cn2cc(-c3cccc4[nH]ncc34)nc(N3CCOCC3)c2n1 | 107 | 138 |  |
| COCCNC(=O)c1cn2cc(-c3cccc4[nH]ncc34)nc(N3CCOCC3)c2n1 | 50 | 200 | inhibition at 10 µM (CYP2C9): < 25%; inhibition at 10 µM (CYP3A4): < 25%; inhibition at 10 µM (CYP2D6): < 25%; inhibition at 10 µM (CYP2C19): < 25%; remaining at 0.5 h, 1 µM [3]: 62%; inhibition at 10 µM (CYP1A2): < 25%; remaining at 0.5 h, 1 µM [4]: 75% |
| CCNC(=O)c1cn2cc(-c3cccc4[nH]ncc34)nc(N3CCOCC3)c2n1 |  | 713 |  |
| CN1CCN(Cc2cn3cc(-c4cccc(O)c4)nc(N4CCOCC4)c3n2)CC1 | 2750 |  |  |
| CN1CCN(c2cnc3c(N4CCOCC4)nc(-c4cccc(O)c4)cn23)CC1 | 512 |  |  |
| CN(C)CCNC(=O)c1cn2cc(-c3cccc4[nH]ncc34)nc(N3CCOCC3)c2n1 | 35 | 976 |  |
| CS(=O)(=O)N1CCN(c2cnc3c(N4CCOCC4)nc(-c4cccc(O)c4)cn23)CC1 | 526 |  |  |
| CS(=O)(=O)N1CCN(Cc2cc3nc(-c4cccc5[nH]ncc45)nc(N4CCOCC4)c3s2)CC1 [PICTILISIB] |  |  | inhibition at 10 µM (CYP2C9): < 25%; inhibition at 10 µM (CYP3A4): < 25%; inhibition at 10 µM (CYP2D6): < 25%; inhibition at 10 µM (CYP2C19): < 25%; inhibition at 10 µM (CYP1A2): < 25% |
| Oc1cccc(-c2cn3ccnc3c(N3CCOCC3)n2)c1 | 197 |  |  |
| Oc1cccc(-c2cn3c(N4CCNCC4)cnc3c(N3CCOCC3)n2)c1 | 897 |  |  |
